Activity calls are given as the source filed them. No cut-off for these calls is given here.
Legend:
HEK293 = experiment: Inhibition of LPS-induced NF-kappaB induction in HEK293 cells co-transfected with TLR4, CD14 and MD2; type: functional, cell-based; settings: Homo sapiens
Procedure, shortened: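 HEK293 cells stably expressing TLR4, CD14, MD2 and an NF-κB/AP-1-driven secreted alkaline phosphatase reporter. Plated at ~10^5 cells/ml and grown to confluency. Stimulated with 10 ng/ml E. coli O111:B4 LPS plus serially diluted compound, then incubated overnight. seAP in the supernatant was read by chromogen at 620 nm.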

[1] = target: T1, MAP kinase p38 (Homo sapiens) (UniProt O15264+Q15759+Q16539+P53778); experiment: Inhibition of p38MAPK phosphorylation in TNF-alpha-induced human whole blood neutrophils; type: protein assay
Mus musculus [2] = experiment: Inhibition of LPS-induced plasma IL6 level in sc dosed mouse pretreated 1 hr before LPS challenge by CBA assay; type: functional, organism-based
Procedure, shortened: (§1)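 Female outbred CF-1 mice (9–11 weeks, 22–28 g), 5 per group. Graded compound or vehicle given s.c. at −1 h, then 200 ng LPS in saline i.p. at 0 h. Terminal cardiac-puncture blood taken under halothane at 1, 2 and 3 h. Plasma cytokines measured by mouse inflammation bead array.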

[3] = target: T1, MAP kinase p38 (Homo sapiens); experiment: Inhibition of p38MAPK phosphorylation in LPS-induced human whole blood neutrophils; type: tissue-based
Mus musculus [4] = experiment: Prevention of LPS-induced lethality in D-galactosamine-primed CF1 mouse model of lethal endotoxic shock at 8 mg/kg, sc administered concurrently to LPS administration; type: functional, organism-based; set-up: dose 8 mg/kg
Procedure, shortened: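 D-galactosamine-sensitized female CF-1 mice received 8 mg/kg s.c. at different times before or after i.p. LPS (200 ng/animal, 2× LD100, given at 0 h), including concurrent dosing. Survival recorded.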

Blood [5] = experiment: Inhibition of LPS-induced IL8 production in human whole blood; type: functional, tissue-based
Procedure, shortened: (§2)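 EDTA-anticoagulated fresh whole blood from healthy human volunteers, mixed with an equal volume of 20 ng/ml E. coli O111:B4 LPS. Graded compound, diluted in saline, added at the same time. Incubated 4 h. TNF-α, IL-6 and IL-8 were quantified by multiplexed flow-cytometric bead array against recombinant standard curves.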

[6] = target: T1, MAP kinase p38 (Homo sapiens); experiment: Inhibition of TNFalpha induced p38MAPK phosphorylation in human whole blood neutrophils; type: tissue-based
Mus musculus [7] = experiment: Toxicity in mouse at 40 mg/kg, sc after 5 days; type: organism-based; set-up: dose 40 mg/kg, route subcutaneous; settings: in vivo, 120 h
Procedure, shortened: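 Female CF-1 mice were given 40 mg/kg s.c. in the lower flank daily for 5 days (200 mg/kg total), in 0.2 ml isotonic saline with human serum albumin at 66 mg/ml. They were monitored for external signs, and nephro- and hepatotoxicity were assessed by clinical chemistry on Day 6.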

J774.A1 = experiment: Inhibition of nitric oxide production in LPS-stimulated mouse J774A.1 cells; type: functional, cell-based
Procedure, shortened: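 J774A.1 cells in RPMI-1640 with 10% FBS and 200 μg/ml L-arginine, 37 °C, 5% CO2. Plated at ~10^5 cells/ml, grown to confluency, then given 10 ng/ml E. coli O111:B4 LPS together with serially diluted compound for 16 h. Nitrite measured with Griess reagent (15 min, RT, dark) at 535 nm against a sodium nitrite standard curve.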

Blood [8] = experiment: Inhibition of LPS-induced TNFalpha production in human whole blood; type: functional, tissue-based; procedure, shortened: as §2
Mus musculus [9] = species: Mus musculus; experiment: Prevention of TNFalpha induced lethality in CF1 mouse; type: functional, organism-based
Procedure, shortened: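 Mice were challenged with 100 ng/animal of recombinant murine TNF-α, and lethality was assessed.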

Mus musculus [10] = experiment: Inhibition of LPS-induced plasma TNFalpha level in sc dosed mouse pretreated 1 hr before LPS challenge by CBA assay; type: functional, organism-based; procedure, shortened: as §1
Mus musculus [11] = experiment: Inhibition of LPS-induced plasma MCP1 level in sc dosed mouse pretreated 1 hr before LPS challenge by CBA assay; type: functional, organism-based; procedure, shortened: as §1
Blood [12] = experiment: Inhibition of LPS-induced IL6 production in human whole blood; type: functional, tissue-based; procedure, shortened: as §2
[13] = Binding affinity to LPS by BODIPY-TR-cadaverine displacement assay
Procedure, shortened: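 Fluorescence displacement of BODIPY-TR-cadaverine (5 μM) bound to E. coli O111:B4 smooth LPS (50 μg/ml), both in the mixture added to the wells. Compound serially diluted two-fold in 50 mM Tris pH 7.4 […], quadruplicates. Ex 580/em 620 nm at 25 °C. ED50 is the dose that displaces 50% of bound probe, taken from a four-parameter logistic fit.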

Mus musculus [14] = species: Mus musculus; experiment: Prevention of LPS-induced lethality in D-galactosamine-primed CF1 mouse model of lethal endotoxic shock; type: functional, organism-based

T1 sequence (P53778 whole entry, looked up, chain 1 of 4): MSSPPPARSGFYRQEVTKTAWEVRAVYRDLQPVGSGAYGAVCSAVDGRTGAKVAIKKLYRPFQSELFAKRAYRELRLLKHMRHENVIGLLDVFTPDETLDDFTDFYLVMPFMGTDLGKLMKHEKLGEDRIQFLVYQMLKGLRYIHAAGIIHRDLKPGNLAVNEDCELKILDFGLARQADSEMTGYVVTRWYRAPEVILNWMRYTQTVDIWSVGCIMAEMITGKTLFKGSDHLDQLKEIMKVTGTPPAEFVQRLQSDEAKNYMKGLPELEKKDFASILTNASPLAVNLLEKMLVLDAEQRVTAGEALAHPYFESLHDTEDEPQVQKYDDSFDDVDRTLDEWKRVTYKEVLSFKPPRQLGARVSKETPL
T1 sequence (Q16539 whole entry, looked up, chain 2 of 4): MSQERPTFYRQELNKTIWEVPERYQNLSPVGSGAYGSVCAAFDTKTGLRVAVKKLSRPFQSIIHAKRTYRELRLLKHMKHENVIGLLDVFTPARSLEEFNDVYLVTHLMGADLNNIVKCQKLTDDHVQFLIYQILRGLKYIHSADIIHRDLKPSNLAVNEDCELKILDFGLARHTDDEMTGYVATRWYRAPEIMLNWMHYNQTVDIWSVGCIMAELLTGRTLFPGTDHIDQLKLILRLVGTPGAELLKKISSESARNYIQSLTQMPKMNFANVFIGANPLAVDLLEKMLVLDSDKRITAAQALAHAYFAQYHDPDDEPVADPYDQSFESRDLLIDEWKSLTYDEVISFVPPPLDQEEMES
T1 sequence (Q15759 whole entry, looked up, chain 3 of 4): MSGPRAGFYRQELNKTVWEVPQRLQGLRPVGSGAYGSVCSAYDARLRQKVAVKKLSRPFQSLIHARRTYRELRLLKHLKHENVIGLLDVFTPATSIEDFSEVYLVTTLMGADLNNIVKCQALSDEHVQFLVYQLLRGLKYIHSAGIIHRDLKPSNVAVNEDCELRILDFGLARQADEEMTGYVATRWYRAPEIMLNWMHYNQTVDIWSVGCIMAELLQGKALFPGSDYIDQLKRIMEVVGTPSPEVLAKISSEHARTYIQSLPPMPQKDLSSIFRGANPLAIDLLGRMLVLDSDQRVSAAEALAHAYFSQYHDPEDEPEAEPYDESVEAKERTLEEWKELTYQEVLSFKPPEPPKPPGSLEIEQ
T1 sequence (O15264 whole entry, looked up, chain 4 of 4): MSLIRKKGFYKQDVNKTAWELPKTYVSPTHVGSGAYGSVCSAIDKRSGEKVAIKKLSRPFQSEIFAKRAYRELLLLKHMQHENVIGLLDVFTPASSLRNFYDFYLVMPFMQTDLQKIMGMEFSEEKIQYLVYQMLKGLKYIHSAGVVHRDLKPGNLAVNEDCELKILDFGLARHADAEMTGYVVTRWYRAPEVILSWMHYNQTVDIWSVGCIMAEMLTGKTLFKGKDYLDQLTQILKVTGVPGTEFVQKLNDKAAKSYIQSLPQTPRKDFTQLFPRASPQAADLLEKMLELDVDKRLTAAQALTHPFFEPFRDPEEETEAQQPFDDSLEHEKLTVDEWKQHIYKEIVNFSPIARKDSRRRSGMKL

CCCCCCCCCCCCCCCC(CCCCCCCCCCCCCCC)NCCCNCCCNCCCCNCCCN
IC50 (HEK293): 2.7 µM

CCCCCCCCCCCCCCC/C=C(/CCCCCCCCCCCCCC)CNCCCNCCCNCCCCNCCCN
Activity [1]: inactive | Activity (Mus musculus [2]): Dose-dependent effect | Activity [3]: Dose-dependent effect | Activity (Mus musculus [4]): Active | IC50 (Blood [5]; Homo sapiens, Blood): 3.08 µM | IC50 (HEK293): 2.9 µM | Activity [6]: inactive | Activity (Mus musculus [7]): Non-toxic | IC50 (J774.A1; Mus musculus, J774.A1): 2.22 µM | IC50 (Blood [8]; Homo sapiens, Blood): 3.85 µM | Activity (Mus musculus [9]): inactive | Activity (Mus musculus [10]): Dose-dependent effect | Activity (Mus musculus [11]): Dose-dependent effect | IC50 (Blood [12]; Homo sapiens, Blood): 4 µM | ED50 [13]: 3.14 µM | Activity (Mus musculus [14]): Active

CCCCCCCCCCCCCCCC(CCCCCCCCCCCCCCC)NCCCNCCCNCCCCNCCCNCCCNC(CCCCCCCCCCCCCCC)CCCCCCCCCCCCCCC
IC50 (HEK293): 21 µM

CCCCCCCCCCCCCCC/C=C(/CCCCCCCCCCCCCC)CNCCCNCCCNCCCCNCCCNCCCNC/C(=C\CCCCCCCCCCCCCCC)CCCCCCCCCCCCCC
IC50 (HEK293): 22 µM

POLYMYXIN B [listing 1 of 2 here]
IC50 (Blood [5]): 16.4 µM | IC50 (J774.A1; j774.a1): 1.79 µM | IC50 (Blood [8]): 14.2 µM | IC50 (Blood [12]): 11 µM

CCCCCCCCCCCCCCCCC(CCCCCCCCCCCCCC)CNCCCNCCCNCCCCNCCCN (stereo not given)
IC50 (HEK293): 2.6 µM

CCCCCCCCCCCCCCCCN(CCCCCCCCCCCCCCCC)CCCNCCCNCCCCNCCCN
IC50 (HEK293): 2.7 µM

POLYMYXIN B [listing 2 of 2 here]
Activity [1]: inactive | Activity [3]: Dose-dependent effect | Activity [6]: inactive | ED50 [13]: 1.22 µM | Activity (Mus musculus [14]): Active
